Source: ChEMBL document CHEMBL1148169, “Bioactive and other sesquiterpenoids from Porella cordeana” (1993)

Legend:
[1] = system: Saccharomyces cerevisiae; experiment: DNA damaging activity against RS167N rad6 DNA repair gene deficient Saccharomyces cerevisiae mutant assessed as drug level required to produce 12 mm zone of inhibition after 48 hrs; format: functional
Outline: (§1)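 Agar well-diffusion test on Saccharomyces cerevisiae strains differing in DNA-repair genes. Sample is placed in a 100 μl well and the plate is incubated 48 h at 37°. The value is the concentration in μg/ml that gives a 12 mm diameter inhibition zone around the well.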

[2] = system: Saccharomyces cerevisiae; experiment: DNA damaging activity against RS322YK rad52 DNA repair gene deficient Saccharomyces cerevisiae mutant assessed as drug level required to produce 12 mm zone of inhibition after 48 hrs; format: functional; outline: as §1
[3] = system: Saccharomyces cerevisiae; experiment: DNA damaging activity against DNA repair gene deficient Saccharomyces cerevisiae mutant assessed as drug level required to produce 12 mm zone of inhibition after 48 hrs

`CC1(C)CCC[C@]2(C)C3=C(COC3=O)C(=O)C[C@@H]12` was tested, and the IC12 [1] was > 1000 µg/mL, the IC12 [2] was > 1000 µg/mL and the IC12 [3] was > 1000 µg/mL.

With `C[C@@H]1[C@@H]2C[C@@]3(C)C(=O)c4ccoc4C[C@@]13C(=O)O2` [NORPINGUISANOLIDE] the IC12 [1] was > 1000 µg/mL, the IC12 [2] was > 1000 µg/mL and the IC12 [3] was > 1000 µg/mL.

For `CC1(C)CCC[C@@]2(C)C1=CC(=O)C1=C2C(=O)OC1`, the IC12 [1] was > 1000 µg/mL, the IC12 [2] was > 1000 µg/mL and the IC12 [3] was > 1000 µg/mL.

In the case of `C[C@@H]1CCCC2=CC(=O)[C@@H]3[C@@H](C3(C)C)[C@]21C` [ARISTOLONE], the IC12 [1] is reported as > 1000 µg/mL, the IC12 [2] is reported as 390 µg/mL and the IC12 [3] is reported as > 1000 µg/mL.

`CC1(C)CCC[C@]2(C)[C@H]3C(=O)OCC3=CC[C@@H]12` [DRIMENIN] was tested, and the IC12 [1] was > 1000 µg/mL, the IC12 [2] was 200 µg/mL and the IC12 [3] was > 1000 µg/mL.
